# Where “and” joins values, the source holds several entries; their conditions need not be identical. Identical values can stand only once.
# How the values were obtained:
# P388 [1] = assay: (§1) Antitumor activity in P-388 lymphocytic leukemia system at 200 mg/kg dose levels per injection.; type: functional, Mus musculus
# Outline: (§2)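 P-388 leukemia in animals, Q01D×09 schedule: dose given daily for 9 days, in mg/kg per injection. Read-outs are survivors on day 4 (live/total animals), body-weight difference test minus control (g), and % T/C (median lifetime of treated ÷ median lifetime of controls × 100). Some compounds were tested in independent runs at different times.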
# P388 [2] = assay: (§3) Antitumor activity in P-388 lymphocytic leukemia system at 50 mg/kg dose levels per injection.; type: functional, Mus musculus
# Outline: (§4)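 P-388 leukemia in vivo, dosed Q01D×09 (one injection daily for 9 days, mg/kg per injection). Activity is %T/C, the median lifetime of treated animals divided by that of controls, ×100. Live animals on day 4 were counted against the total (survivors day 4). Repeat tests were done independently at different times.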
# P388 [3] = assay: (§5) Antitumor activity in P-388 lymphocytic leukemia system at 100 mg/kg dose levels per injection.; type: functional, Mus musculus; outline: as §4
# P388 [4] = assay: Compound was tested for antitumor activity in P-388 lymphocytic leukemia system at 200 mg/kg dose levels per injection; type: functional, Mus musculus; outline: as §4
# P388 [5] = assay: as §3; type: functional, Mus musculus; outline: as §2; remark: listed apart in the source
# P388 [6] = assay: as §5; type: functional, Mus musculus; outline: as §2; remark: listed apart in the source
# [7] = Solubility was determined; INS= less than 0.1; type: physicochemical
# P388 [8] = assay: Compound was tested for antitumor activity in P-388 lymphocytic leukemia system. at 400 mg/kg dose levels per injection; type: functional, Mus musculus; outline: as §4
# P388 [9] = assay: as §1; type: functional, Mus musculus; outline: as §4; remark: listed apart in the source
# P388 [10] = assay: Compound was tested for antitumor activity in P-388 lymphocytic leukemia system at 400 mg/kg dose levels per injection; type: functional, Mus musculus; outline: as §4
# P388 [11] = assay: Compound was tested for antitumor activity in P-388 lymphocytic leukemia system at 400 mg/kg dose levels per injection; 6/6; type: functional, Mus musculus; outline: as §2
# [12] = Solubility was determined; type: physicochemical
# P388 [13] = assay: Compound was tested for antitumor activity in P-388 lymphocytic leukemia system and the difference in body weight was calculated at 400 mg/kg dose levels per injection; type: functional, Mus musculus
# P388 [14] = assay: Compound was tested for antitumor activity in P-388 lymphocytic leukemia system at 400 mg/kg dose levels per injection; Toxic; type: functional, organism-based; parameters: dose 400 mg/kg; conditions: Mus musculus; outline: as §4
# P388 [15] = assay: Antitumor activity in P-388 lymphocytic leukemia system and the difference in body weight was calculated at 50 mg/kg dose levels per injection.; type: functional, Mus musculus
# P388 [16] = assay: Compound was tested for antitumor activity in P-388 lymphocytic leukemia system at 400 mg/kg dose levels per injection; 3/6; type: functional, Mus musculus; outline: as §2
# P388 [17] = assay: Antitumor activity in P-388 lymphocytic leukemia system and the difference in body weight was calculated at 200 mg/kg dose levels per injection.; type: functional, Mus musculus; conditions: 200 mg/kg
# P388 [18] = assay: Antitumor activity in P-388 lymphocytic leukemia system at 25 mg/kg dose levels per injection.; type: functional, Mus musculus; outline: as §2
# P388 [19] = assay: Antitumor activity in P-388 lymphocytic leukemia system and the difference in body weight was calculated at 25 mg/kg dose levels per injection.; type: functional, Mus musculus
# P388 [20] = assay: Compound was tested for antitumor activity in P-388 lymphocytic leukemia system. at 400 mg/kg dose levels per injection; Toxic; type: functional, organism-based; parameters: dose 400 mg/kg; conditions: Mus musculus; outline: as §4
# P388 [21] = assay: Compound was tested for antitumor activity in P-388 lymphocytic leukemia system at 25 mg/kg dose levels per injection; type: functional, Mus musculus; outline: as §4
# P388 [22] = assay: Antitumor activity in P-388 lymphocytic leukemia system and the difference in body weight calculated at 100 mg/kg dose levels per injection.; type: functional, Mus musculus
# P388 [23] = assay: Compound was tested for antitumor activity in P-388 lymphocytic leukemia system at 200 mg/kg dose levels per injection;6/6; type: functional, Mus musculus; outline: as §2
# P388 [24] = assay: Antitumor activity in P-388 lymphocytic leukemia system at 25 mg/kg dose levels per injection; type: functional, Mus musculus; outline: as §4
# P388 [25] = assay: Compound was tested for antitumor activity in P-388 lymphocytic leukemia system at 200 mg/kg dose levels per injection.; type: functional, organism-based; parameters: dose 200 mg/kg; conditions: Mus musculus; outline: as §4
# P388 [26] = assay: Compound was tested for antitumor activity in P-388 lymphocytic leukemia system at 25 mg/kg dose levels per injection; 6/6; type: functional, Mus musculus; outline: as §2
# P388 [27] = assay: Compound was tested for antitumor activity in P-388 lymphocytic leukemia system at 200 mg/kg dose levels per injection; 5/6; type: functional, Mus musculus; outline: as §2
# P388 [28] = assay: Compound was tested for antitumor activity in P-388 lymphocytic leukemia system at 100 mg/kg dose levels per injection; 5/6; type: functional, Mus musculus; outline: as §2
# P388 [29] = assay: Compound was tested for antitumor activity in P-388 lymphocytic leukemia system at 200 mg/kg dose levels per injection; 0/6; type: functional, Mus musculus; outline: as §2
# P388 [30] = assay: Compound was tested for antitumor activity in P-388 lymphocytic leukemia system. at 200 mg/kg dose levels per injection; Toxic; type: functional, organism-based; parameters: dose 200 mg/kg; conditions: Mus musculus; outline: as §4
# P388 [31] = assay: Compound was tested for antitumor activity in P-388 lymphocytic leukemia system at 166.7 mg/kg dose levels per injection; Toxic; type: functional, organism-based; parameters: dose 166.7 mg/kg; conditions: Mus musculus; outline: as §4
SMILES,Survivors at day 4 (P388 [1]),T/C (P388 [2]) [%],Weight difference (P388 [2]) [g],T/C (P388 [3]) [%],Weight difference (P388 [3]) [g],Survivors at day 4 (P388 [5]),Survivors at day 4 (P388 [6]),Solubility [7],Survivors at day 4 (P388 [11]),T/C (P388 [9]; 200 mg/kg),T/C (P388 [3]; 100 mg/kg),Weight difference (P388 [17]),T/C (P388 [2]; 50 mg/kg),further results
CC1=CC2(C)C3C(=O)NC(=O)C3C1C1(C)C3C(=O)NC(=O)C3C21 (configuration not stated),6,108,-0.9,109,-1.5,6,6,Insoluble,6,–,–,–,–,Weight difference (P388 [4]): -1.8 g; T/C (P388 [8]): 101%; T/C (P388 [9]): 97%; Weight difference (P388 [10]): -5.3 g
O=C1NC(=O)C2C1C(C(=O)O)C1C3C(=O)NC(=O)C3C1C2C(=O)O (configuration not stated),6,94,0,97,-0.7,6,6,Insoluble,6,92% and 91%,–,–,–,T/C (P388 [10]): 96%; Weight difference (P388 [10]): -0.2 g
CN1CCN(CN2C(=O)C3C4C=CC(C3C2=O)C2C(=O)N(CN3CCN(C)CC3)C(=O)C42)CC1 (configuration not stated),6,108,–,–,–,6,6,–,–,122% and 128%,126% and 113%,-3.1 g and -3.6 g,–,Solubility [12]: 2%; Weight difference (P388 [13]): -6.4 g; T/C (P388 [14]): Toxic; Weight difference (P388 [15]): 0 g; Survivors at day 4 (P388 [16]): 3
O=C(O)C1C2C(=O)N(CO)C(=O)C2C(C(=O)O)C2C3C(=O)N(CO)C(=O)C3C12 (configuration not stated),6,–,–,–,–,6,6,–,6,114% and 120%,120% and 107%,–,92% and 105%,T/C (P388 [8]; 400 mg/kg): 129% and 131%; Weight difference (P388 [15]; 50 mg/kg): -0.9 g and -1.2 g
CC(=O)OC(C(=O)O)N1C(=O)C2C3C=CC(C2C1=O)C1C2C(=O)N(C(OC(C)=O)C(=O)O)C(=O)C2C31 (configuration not stated),6,110,–,–,–,6,6,–,–,175% and 125%,123% and 113%,-1.2 g and -0.5 g,–,Survivors at day 4 (P388 [18]): 6; Weight difference (P388 [19]): 0.2 g; Weight difference (P388 [13]): -5.7 g; T/C (P388 [20]): Toxic; T/C (P388 [21]): 103%; Weight difference (P388 [15]): -0.3 g; Survivors at day 4 (P388 [16]): 3
COC1=CC2C3C(=O)NC(=O)C3C1C1C3C(=O)NC(=O)C3C21 (configuration not stated),6,99,–,101,–,6,6,Insoluble,6,101% and 90%,–,-0.3 g and -0.4 g,–,Weight difference (P388 [22]): -0.3 g; T/C (P388 [8]): 98%; Weight difference (P388 [13]): -2 g; Survivors at day 4 (P388 [23]): 6; Weight difference (P388 [15]): 0 g
O=C1C2C3C=CC(C2C(=O)N1CO)C1C(=O)N(CO)C(=O)C31 (configuration not stated),6,–,–,–,–,6,6,–,–,160% and 152%,144% and 137%,-3.4 g and -4.1 g,127% and 140%,Survivors at day 4 (P388 [18]): 6; Solubility [12]: 0.5%; Weight difference (P388 [22]; 100 mg/kg): -3.9 g and -4 g; Weight difference (P388 [15]; 50 mg/kg): -2.5 g and -1.8 g; T/C (P388 [24]; 25 mg/kg): 114% and 132%
CCOC(=O)N1C(=O)C2C3CCC(C2C1=O)C1C2C(=O)N(C(=O)OCC)C(=O)C2C31 (configuration not stated),6,–,–,–,–,6,6,Insoluble,–,–,157% and 142%,–,127% and 115%,Weight difference (P388 [2]; 50 mg/kg): -0.3 g and -0.4 g; Weight difference (P388 [3]; 100 mg/kg): -1.2 g and -2.2 g; Weight difference (P388 [4]; 200 mg/kg): -4 g and -5.2 g; T/C (P388 [25]): Toxic; Survivors at day 4 (P388 [26]): 6; T/C (P388 [9]): 222%; Weight difference (P388 [21]; 25 mg/kg): -0.5 g and -0.7 g; T/C (P388 [24]; 25 mg/kg): 111% and 104%; Survivors at day 4 (P388 [27]): 5
O=C1NC(=O)C2C3C=CC(C12)C1C(=O)NC(=O)C31 (configuration not stated),–,100,-1.1,97,-2.4,6,–,Insoluble,–,–,–,–,–,Weight difference (P388 [4]): -4.3 g; Survivors at day 4 (P388 [26]): 6; T/C (P388 [9]): 92%; Weight difference (P388 [21]): -0.7 g; T/C (P388 [24]): 105%; Survivors at day 4 (P388 [27]): 5; Survivors at day 4 (P388 [28]): 5
CCOC(=O)N1C(=O)C2C3C=CC(C2C1=O)C1C2C(=O)N(C(=O)OCC)C(=O)C2C31 (configuration not stated),6,–,–,–,–,6,6,Insoluble,–,–,152% and 145%,–,135% and 121%,Survivors at day 4 (P388 [18]): 6; Weight difference (P388 [2]; 50 mg/kg): -0.6 g and -0.8 g; Weight difference (P388 [3]; 100 mg/kg): -4.6 g and -5.5 g; Weight difference (P388 [4]): -6.5 g; T/C (P388 [25]): Toxic; T/C (P388 [24]; 25 mg/kg): 124% and 116%; Survivors at day 4 (P388 [29]): 0
CN1C(=O)C2C3C=CC(C2C1=O)C1C2C(=O)N(C)C(=O)C2C31 (configuration not stated),6,108,-0.9,111,-0.8,6,6,Insoluble,6,111% and 104%,–,–,–,Weight difference (P388 [4]; 200 mg/kg): -0.8 g and -1.4 g; T/C (P388 [10]): 135%; Weight difference (P388 [10]): -2 g
CN1CCN(CN2C(=O)C3C4C=CC(C3C2=O)C2C3C(=O)N(CN5CCN(C)CC5)C(=O)C3C42)CC1 (configuration not stated),–,–,–,–,–,–,–,–,–,–,–,–,–,T/C (P388 [30]): Toxic; T/C (P388 [31]): Toxic
